IDH1 mut inh – inhibitors of human IDH1 R132H; O75874; IDH1 R132H reductase, diaphorase/resazurin fluorescence, 60 min; inhibition, % at 10 µM; 70,000 tested, 0.18% active; AID 624101; in the data active = inhibition above about 34%; inconclusive = no clear call, values can overlap the other calls; inactive = below about 11%
KDM4C inh – KDM4C (human) demethylase inhibition; GST-KDM4C 2-372, H3K9me3 peptide, LANCE TR-FRET; inhibition, % at 12.5 µM; 96,000 tested, 0.15% active;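 active = mean replicate inhibition above about 25%, with at least 55% of replicates also reaching it, limit read from the data, passing the limit was not always enough; inconclusive = only one of those two conditions met; inactive = neither condition met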
Target sequence (Q9H3R0 2-372 limits assumed): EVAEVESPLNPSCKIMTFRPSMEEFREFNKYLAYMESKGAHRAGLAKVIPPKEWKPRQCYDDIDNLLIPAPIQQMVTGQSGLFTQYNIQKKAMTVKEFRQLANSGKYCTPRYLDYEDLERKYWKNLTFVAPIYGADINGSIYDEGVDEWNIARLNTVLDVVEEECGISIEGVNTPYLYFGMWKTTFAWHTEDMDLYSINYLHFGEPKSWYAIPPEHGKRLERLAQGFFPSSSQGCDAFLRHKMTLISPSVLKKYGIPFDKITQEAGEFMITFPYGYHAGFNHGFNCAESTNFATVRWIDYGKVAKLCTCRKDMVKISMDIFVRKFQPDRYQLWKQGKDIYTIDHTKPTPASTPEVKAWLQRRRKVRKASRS
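Test system – GST-tagged GASC-1 (JMJD2C) catalytic fragment, aa 2-372 · Medium – HEPES buffer, pH 7.5, plus ascorbate · Reagent – H3K9me3 peptide with Fe(II)/2OG · Compound – one test concentration per compound · Timing – 30 min reaction, 60 min detection, RT · Technique – TR-FRET with Eu antibody and ULight streptavidin, EDTA stop · Read-out basis – inhibition from TR-FRET ratio decrease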
Pf Dd2 growth – P. falciparum Dd2 growth inhibition | SYBR Green, 72 h; hits give low values | activity change, % at 10 µM | 94,000 tested, 2.3% active | AID 1159554; in the data active = activity change below about -80%; inconclusive = no clear call, values can overlap the other calls
T cruzi growth-1 – blocks T. cruzi growth in NIH3T3 culture. T. cruzi beta-gal in NIH3T3, GalScreen luminescence, 90 h. inhibition, % at 8.34 µM. 77,000 tested, 5.9% active. AID 624255;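 active = mean inhibition above about 93%, with at least 55% of replicates each passing it, limit read from the data, passing the limit was not always enough; inconclusive = only one of those two conditions holds; inactive = neither condition holds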
T cruzi growth-2 – Trypanosoma cruzi proliferation inhibition; T. cruzi beta-gal in NIH3T3, GalScreen luminescence, 90 h; inhibition, % at 8.35 µM; shares compounds with T cruzi growth-1; AID 651739; 5,600 tested, 72% active;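 active = mean replicate inhibition above about 95% and at least 55% of replicates individually reaching it, limit read from the data; inconclusive = only one of the two criteria is met; inactive = neither criterion is met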
T cruzi growth-3 – blocks T. cruzi growth in NIH3T3 host cells | T. cruzi beta-gal in NIH3T3, GalScreen luminescence, 90 h | inhibition, % at 2.09 µM | shares compounds with T cruzi growth-1 | AID 651740 | 5,600 tested, 21% active;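 active = mean inhibition above about 95%, with at least 55% of replicates also reaching it, limit read from the data; inconclusive = meets just one of the two conditions; inactive = meets neither condition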
3T3 cytotox – cytotoxicity in mouse NIH/3T3 fibroblasts | shares compounds with T cruzi growth-1 | NIH/3T3 viability, CellTiter-Glo ATP luminescence, 90 h | cytotoxicity (signal decrease), % at 8.35 µM | 5,600 tested, 14% active;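 active = mean signal decrease across replicates above about 35% based on untreated-well scatter, with enough replicates individually passing, limit read from the data; inconclusive = no rule stated though some were filed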
3T3 cytotox 2 – cytotoxicity in mouse NIH/3T3 fibroblasts; shares compounds with T cruzi growth-1; NIH/3T3 viability, CellTiter-Glo ATP luminescence, 90 h; inhibition, % at 24.9 µM; 5,600 tested, 56% active; AID 651744;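 active = mean loss of cell viability signal at or above a set limit, and enough replicates individually reaching it; inconclusive = meets only the mean limit or only the replicate share; inactive = meets neither condition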
Numbers stand for hits; n = inactive; u = inconclusive; x = no result shown. The list is not random: actives were taken first. Their share in the collection is about 5.9%.

SMILES	IDH1 mut inh	KDM4C inh	Pf Dd2 growth	T cruzi growth-1	T cruzi growth-2	T cruzi growth-3	3T3 cytotox	3T3 cytotox 2
C[C@@H]1CCCCO[C@@H](CN(C)Cc2ccc(C(F)(F)F)cc2)[C@H](C)CN([C@@H](C)CO)C(=O)c2cc(N(C)C)ccc2O1	n	n	n	n	x	x	x	x
Cc1noc(C)c1NC(=O)N(C)C[C@@H]1Oc2c(NC(=O)CCCCCC(=O)Nc3ccccc3N)cccc2C(=O)N([C@@H](C)CO)C[C@@H]1C	n	n	n	x	x	x	x	x
Cc1ccc(-c2ccc([C@H]3[C@H]4CN(C(=O)c5ccc(F)cc5)CCCCN4[C@H]3CO)cc2)cc1	x	n	n	101.9	103.2	n	n	103.2
COc1ccccc1-c1ccc2c(c1)O[C@H](CN(C)C)[C@H](C)CN([C@@H](C)CO)S2(=O)=O	n	n	n	n	x	x	x	x
OC[C@@H]1[C@@H](c2ccc(/C=C/c3ccccc3)cc2)[C@@H]2CN(Cc3ccncc3)CCCCN12	x	n	n	u	99.3	n	n	106.3
COC(=O)C[C@H]1CC[C@H]2[C@H](COc3ccc(NS(=O)(=O)c4ccc(F)cc4)cc3C(=O)N2C)O1	x	n	n	97	n	n	n	n
CN(C)C(=O)C[C@@H]1C[C@H]2c3cc(NS(=O)(=O)c4ccc(F)cc4)ccc3O[C@H]2[C@H](CO)O1	n	n	n	104	n	n	n	n
Cc1ccc(S(=O)(=O)Nc2ccc3c(c2)C(=O)N([C@H](C)CO)C[C@@H](C)[C@H](CN(C)Cc2ccccc2)OCCCC[C@@H](C)O3)cc1	x	n	n	93	109	n	n	86
COCC(=O)N(C)C[C@H]1[C@H](c2ccc(-c3cccnc3)cc2)[C@H](CO)N1C(C)=O	x	n	n	101.4	n	n	n	n
COc1ccc(-c2ccc3c(c2)[C@H]2[C@H](CCN2S(=O)(=O)C2=NC(C)C=N2)[C@@H](CO)N3C)cc1 (stereo partly drawn)	x	n	n	101	104	106	n	n
C/C=C/c1cnc2c(c1)C(=O)N([C@H](C)CO)C[C@H](C)[C@H](CN(C)Cc1ccccc1F)O2	n	n	n	x	x	x	x	x
C[C@H](CO)N1C[C@H](C)[C@H](CN(C)S(=O)(=O)c2ccc(F)cc2)Oc2cc(C3=CCCCC3)ccc2S1(=O)=O	x	n	n	118.2	101.4	105.3	46.1	61.8
CC(C)CC#Cc1ccc2c(c1)O[C@H](CN(C)C(=O)c1cccc(F)c1)[C@H](C)CN([C@@H](C)CO)S2(=O)=O	n	n	n	120.0	104.4	105.7	n	104.0
O=C(Nc1cc(F)ccc1F)N1CCCCN2[C@@H](CO)[C@H](c3ccc(-c4cncnc4)cc3)[C@@H]2C1	x	n	n	98	n	n	n	n
CN1c2ccc(-c3ccc(C#N)cc3)cc2[C@@H]2[C@@H](CCN2C(=O)CC2CC2)[C@H]1CO	x	n	n	104	106	n	n	41
C[C@@H]1CCCCO[C@@H](CN(C)Cc2ccccc2)[C@H](C)CN([C@H](C)CO)C(=O)c2cc(NC(=O)Cc3ccccc3)ccc2O1	n	n	n	x	x	x	x	x
CO[C@H](CN(C)S(=O)(=O)c1cccc(Cl)c1)[C@H](C)CN([C@@H](C)CO)S(=O)(=O)c1ccc(Cl)cc1	n	n	n	n	x	x	x	x
COc1ccccc1S(=O)(=O)N(C)C[C@@H]1Oc2cc(C#CCC(C)C)ccc2S(=O)(=O)N([C@@H](C)CO)C[C@@H]1C	n	n	-87	u	103	107	n	56
CCC(=O)N1CCCCN2[C@@H](CO)[C@@H](c3ccc(C#Cc4ccccc4)cc3)[C@@H]2C1	x	n	n	105.6	103.6	n	n	103.9
C[C@@H]1CN([C@H](C)CO)C(=O)c2cc(NC(=O)Cc3ccccc3)ccc2O[C@H]1CN(C)Cc1ccc(-c2ccccc2)cc1	n	n	n	n	x	x	x	x
C[C@H](CO)N1C[C@H](C)[C@H](CN(C)Cc2ccc(Cl)c(Cl)c2)OCc2ccccc2-c2c(n(C)c3ccccc23)C1=O	x	n	n	x	x	x	x	x
O=C(NCc1ccccn1)C(=O)Nc1ccccc1F	n	x	x	x	x	x	x	x
Cn1cnc(S(=O)(=O)N2CCCCN3[C@H](CO)[C@@H](c4ccc(-c5ccc(F)cc5)cc4)[C@H]3C2)c1	x	n	n	n	x	x	x	x
C[C@@H]1CN([C@H](C)CO)C(=O)c2cc(C#Cc3ccccc3F)cnc2O[C@H]1CN(C)S(=O)(=O)c1ccccc1F	n	n	n	114	110	n	39	u
Cc1cccc(-c2ccc([C@@H]3[C@@H](CO)N4CCCCN(C(=O)c5cccnc5)C[C@H]34)cc2)c1	x	n	n	u	n	n	n	30.3
SMILES	IDH1 mut inh	KDM4C inh	Pf Dd2 growth	T cruzi growth-1	T cruzi growth-2	T cruzi growth-3	3T3 cytotox	3T3 cytotox 2
C[C@H](CO)N1C[C@H](C)[C@@H](CN(C)Cc2ccc(Oc3ccccc3)cc2)Oc2ccc(NC(=O)Nc3ccccc3)cc2C1=O	x	n	n	n	x	x	x	x
O=C(O)CC(C(=O)Nc1ccc(Cl)cc1)N1CCCC1 (stereo not drawn)	n	x	x	x	x	x	x	x
COc1ccc(C)cc1S(=O)(=O)N1CCC(C(=O)Nc2cccc(C(C)=O)c2)CC1	n	x	x	x	x	x	x	x
Cc1cc2nn(-c3ccc(C(C)C)cc3)nc2cc1NC(=O)COc1ccccc1[N+](=O)[O-]	n	x	x	x	x	x	x	x
Cc1ccc(C(=O)c2oc3ccccc3c2NC(=O)c2cc3ccccc3oc2=O)cc1F	n	x	x	x	x	x	x	x
COc1cccc(-c2ccc3c(c2)O[C@@H](CN(C)C(=O)C2CC2)[C@@H](C)CN([C@@H](C)CO)S3(=O)=O)c1	x	n	n	105	n	n	n	45
CC(C)NC(=O)N1[C@H](C#N)[C@@H](c2ccc(C#CC3CCCC3)cc2)[C@@H]1CO	x	n	n	99	106	n	n	n
COc1cccc(-c2ccc3c(c2)[C@@H]2[C@@H](CCN2C(=O)C2CCC2)[C@@H](CO)N3)c1	x	n	n	n	x	x	x	x
CO[C@@H]1CN(C)C(=O)c2cc(NC(=O)c3ccccc3F)ccc2OC[C@H](C)N(C(=O)c2ccccc2F)C[C@@H]1C	n	n	-83.0	102.2	n	n	n	39.8
COc1cc([C@H]2OC[C@H]3[C@@H]2CO[C@H]3c2cc(OC)c(OC)c(OC)c2)cc(OC)c1OC	n	x	x	x	x	x	x	x
COc1cc([N+](=O)[O-])ccc1NC(=S)NC(=O)COc1ccc(C)cc1	n	x	x	x	x	x	x	x
C[C@@H]1CN([C@@H](C)CO)S(=O)(=O)c2ccc(-c3ccccc3F)cc2O[C@H]1CN(C)C	n	n	n	114	n	n	n	77
COc1ccc(CN(C)C[C@H]2OCCCC[C@H](C)Oc3ccc(NC(=O)Nc4cccc5ccccc45)cc3C(=O)N([C@H](C)CO)C[C@H]2C)cc1	n	n	-89.9	u	98.2	106.2	n	55.4
COc1ccccc1S(=O)(=O)N(C)C[C@H]1Oc2cc(C#CCC3CCCC3)ccc2S(=O)(=O)N([C@@H](C)CO)C[C@@H]1C	n	n	n	x	x	x	x	x
CCOC(=O)c1c(NC(=O)C2CC(c3ccccc3O)=NO2)sc2c1CCCC2 (stereo not drawn)	n	x	x	x	x	x	x	x
